# Legend:
# [1] = tested on: Rattus norvegicus; test: Effect on bone calcium mobilization in vitamin D-deficient weanling rat assessed as increase in serum calcium level at 22.8 ug/kg, ip administered as 7 consecutive daily doses measured 24 hrs after last dose relative to untreated control; format: functional
# Method in brief: (§1)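 Weanling male rats were fed a 0.47% Ca diet for 1 week, then a 0.02% Ca diet for 3 weeks. In the final week they received daily intraperitoneal doses for 7 days in 0.1 mL propylene glycol/ethanol (95:5); controls got vehicle. There were 5–6 rats per group. Serum Ca and the intestinal serosal/mucosal Ca ratio were compared with vehicle.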
# [2] = molecular target: T1, Vitamin D3 receptor (Rattus norvegicus, UniProt P13053); test: Activity at VDR in rat ROS 17/2.8 cells assessed as transcriptional activation of 24-hydroxylase gene promoter after 16 hrs by luciferase reporter gene assay; format: cell-based
# T1 sequence (P13053 whole entry): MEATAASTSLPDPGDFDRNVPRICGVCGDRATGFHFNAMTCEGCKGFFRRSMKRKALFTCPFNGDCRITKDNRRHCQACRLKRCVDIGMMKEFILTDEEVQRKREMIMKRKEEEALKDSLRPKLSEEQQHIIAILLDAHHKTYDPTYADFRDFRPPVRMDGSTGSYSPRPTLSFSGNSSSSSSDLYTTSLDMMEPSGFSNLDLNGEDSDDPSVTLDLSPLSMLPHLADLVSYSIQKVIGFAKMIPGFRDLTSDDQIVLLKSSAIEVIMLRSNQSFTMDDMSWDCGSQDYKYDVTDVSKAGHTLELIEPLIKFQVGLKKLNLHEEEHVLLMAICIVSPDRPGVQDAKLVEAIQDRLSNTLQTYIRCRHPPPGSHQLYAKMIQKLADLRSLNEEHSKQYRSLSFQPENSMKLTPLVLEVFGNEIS
# Method in brief: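 ROS 17/2.8 rat osteosarcoma cells stably transfected with a 24-hydroxylase promoter–luciferase reporter were dosed over a concentration range and harvested 16 h later. Luciferase was read on a luminometer.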
# [3] = molecular target: T1, Vitamin D3 receptor; test: Displacement of [3H]1-alpha,25-(OH)2D3 from rat recombinant full length VDR
# Method in brief: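 It was incubated overnight on ice with 1 nM (final) [3H]1α,25-(OH)2D3 plus unlabeled competitor, ethanol <10%. Bound ligand was collected on hydroxylapatite, washed and scintillation counted. […] Runs were in duplicate.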
# [4] = tested on: Rattus norvegicus; test: Effect on bone calcium mobilization in vitamin D-deficient weanling rat assessed as increase in serum calcium level at 1.9 ug/kg, ip administered as 7 consecutive daily doses measured 24 hrs after last dose relative to untreated control; format: functional; method in brief: as §1
# [5] = tested on: HL-60; test: Induction of cell differentiation of human HL60 cells to monocytes by NBT reduction assay; format: functional, cell-based
# [6] = tested on: Rattus norvegicus; test: Effect on bone calcium mobilization in vitamin D-deficient weanling rat assessed as increase in serum calcium level at 5.7 ug/kg, ip administered as 7 consecutive daily doses measured 24 hrs after last dose relative to untreated control; format: functional; method in brief: as §1
# [7] = tested on: HL-60; test: Ratio of EC50 of drug to EC50 of 1-alpha,25-(OH)2D3 for induction of cell differentiation of human HL60 cells to monocytes by NBT reduction assay
# [8] = tested on: Rattus norvegicus; test: Effect on calcium transport in vitamin D-deficient weanling rat intestine assessed as increase in ratio of serosal to mucosal calcium level at 55 ug/kg, ip administered as 7 consecutive daily doses measured 24 hrs after last dose; format: functional; method in brief: as §1
# [9] = tested on: Rattus norvegicus; test: Effect on bone calcium mobilization in vitamin D-deficient weanling rat assessed as increase in serum calcium level at 55 ug/kg, ip administered as 7 consecutive daily doses measured 24 hrs after last dose relative to untreated control; format: functional; method in brief: as §1
# [10] = tested on: Rattus norvegicus; test: Effect on bone calcium mobilization in vitamin D-deficient weanling rat assessed as increase in serum calcium level at 5.5 ug/kg, ip administered as 7 consecutive daily doses measured 24 hrs after last dose relative to untreated control; format: functional; method in brief: as §1
# [11] = tested on: Rattus norvegicus; test: Effect on calcium transport in vitamin D-deficient weanling rat intestine assessed as increase in ratio of serosal to mucosal calcium level at 5.5 ug/kg, ip administered as 7 consecutive daily doses measured 24 hrs after last dose; format: functional; method in brief: as §1
# [12] = tested on: Rattus norvegicus; test: Effect on bone calcium mobilization in vitamin D-deficient weanling rat assessed as increase in serum calcium level at 165 ug/kg, ip administered as 7 consecutive daily doses measured 24 hrs after last dose relative to untreated control; format: functional; method in brief: as §1
# [13] = tested on: Rattus norvegicus; test: Effect on calcium transport in vitamin D-deficient weanling rat intestine assessed as increase in ratio of serosal to mucosal calcium level at 165 ug/kg, ip administered as 7 consecutive daily doses measured 24 hrs after last dose; format: functional; method in brief: as §1
SMILES,EC50 [2] [nM],Ki [3] [nM],EC50 [5] [nM],fold change (FC) [1],fold change (FC) [4],fold change (FC) [6],Ratio EC50 [7],Ratio [8],fold change (FC) [9],fold change (FC) [10],Ratio [11],fold change (FC) [12],Ratio [13]
C=C1[C@H](O)CC(=C/C=C/C/C(C)=C/[C@@H](C)CCCC(C)(C)O)C[C@H]1O,> 100,60,> 1000,,,,>333,,,,,,
C=C1[C@H](O)CC(=C/C=C\C/C(C)=C/[C@@H](C)CCCC(C)(C)O)C[C@H]1O,> 100,> 1000,> 1000,,,,>333,,,,,,
C=C1[C@H](O)CC(=C/C=C/C[C@@H](C)C[C@@H](C)CCCC(C)(C)O)C[C@H]1O,90,10,300,,,,100,-0.5,-0.2,-0.2,0.4,-0.1,-0.9

# The next molecules have a lower EC50 [2] than those just listed; values first:
EC50 [2] [nM],Ki [3] [nM],EC50 [5] [nM],SMILES,fold change (FC) [1],fold change (FC) [4],fold change (FC) [6],Ratio EC50 [7],Ratio [8],fold change (FC) [9],fold change (FC) [10],Ratio [11],fold change (FC) [12],Ratio [13]
50,50,300,C=C1[C@H](O)CC(=C/C=C/CCC[C@@H](C)CCCC(C)(C)O)C[C@H]1O,0.2,-0.2,0.1,100,,,,,,
3,30,6,C=C1[C@H](O)CC(=C/C=C/C[C@H](C)C[C@@H](C)CCCC(C)(C)O)C[C@H]1O,,,,2,,,,,,
